According to ChEMBL document CHEMBL3400028, “Evaluation of Aconitum diterpenoid alkaloids as antiproliferative agents” (2015):

What was measured:
Format in all cases: functional
A549 = test: Antiproliferative activity against human A549 cells by sulforhodamine B assay
Summary of the method: (§1)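 Cells in RPMI 1640 (25 mM HEPES, 2 mM L-glutamine, 10% heat-inactivated FBS, antibiotics) at 37 °C, 5% CO2. Seeded at 3–5 × 10³/well with graded concentrations, paclitaxel as assay control, for 72 h. TCA-fixed, stained with 0.04% SRB, dye dissolved in 10 mM Tris, A515 read. GI50 is the concentration halving absorbance versus untreated cells; three or more experiments.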

[1] = Selectivity ratio of GI50 for human KB cells to GI50 for multidrug-resistant P-gp expressing human KBVIN cells
Summary of the method: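 Ratio of GI50 in parental KB to GI50 in P-gp-overexpressing KB-VIN. […] KB-VIN cells were grown 7–10 days without vincristine before the assay.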

DU-145 = test: Antiproliferative activity against human DU145 cells by sulforhodamine B assay; summary of the method: as §1
KB = test: Antiproliferative activity against human KB cells by sulforhodamine B assay; summary of the method: as §1
[2] = Antiproliferative activity against multidrug-resistant P-gp expressing human KBVIN cells by sulforhodamine B assay
Summary of the method: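 Vincristine-resistant KB subline kept in 100 nM vincristine, then grown 7–10 days without it before testing. RPMI 1640 with 10% FBS, 37 °C, 5% CO2. 3–5 × 10³ cells/well exposed 72 h to a concentration series, paclitaxel as assay control. SRB staining after TCA fixation, A515 read. GI50 is the 50% absorbance reduction versus untreated cells; three or more experiments.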

SMILES | GI50 (A549) | RatioGI50 [1] | GI50 (DU-145) | GI50 (KB) | GI50 [2]
CCN1C[C@]2(COC)CC[C@H](O)[C@]34C1[C@@](O)([C@@H](OC)[C@H]23)[C@@]1(O)C[C@H](OC)[C@H]2C[C@@H]4[C@@H]1[C@H]2OC(C)=O | > 20 µM | >20 | > 20 µM | > 20 µM | > 20 µM
C=C1[C@H]2C[C@@]3([C@@H]1O)[C@@H](C[C@@H]2O)[C@@]12C4[C@@H]3C[C@@H]1[C@@](C)(CC[C@@H]2OC(C)=O)CN4CC | > 20 µM | >20 | > 20 µM | > 20 µM | > 20 µM
C=C1[C@H]2C[C@@H]3C4N5C[C@]6(C)CCC[C@@]47[C@@H]6[C@@]5(O)C[C@]3([C@@H]1O)[C@H]7[C@H]2OC(=O)c1ccc([N+](=O)[O-])cc1 | 5.8 µM | 1 | 7.2 µM | 6.4 µM | 6.4 µM
CO[C@H]1[C@@H]2C[C@@H]3[C@H]1[C@](O)(C[C@@H]2OC)[C@@]1(O)C2NC(=O)[C@]4(COC(=O)c5ccccc5N)CC[C@H](OC)[C@@]23[C@@H]4[C@@H]1OC | > 20 µM | >20 | > 20 µM | > 20 µM | > 20 µM
CCN1C[C@]2(C)CC[C@H](OC)[C@@]34[C@@H]5C[C@H]6[C@H](OC)[C@@H]5[C@@]5(C[C@@H]6OC)OCO[C@@]5([C@@H](OC(=O)c5cccc(C(F)(F)F)c5)[C@H]23)[C@@H]14 | 10 µM | 10 | 10 µM | 10 µM | 10 µM
C=C1[C@H]2C[C@@H]3C4N5C[C@]6(C)CCC[C@@]47[C@@H]6[C@@H]5C[C@]3([C@@H]1OC(=O)c1ccc(OC)cc1)[C@H]7[C@H]2OC(=O)c1ccc(OC)cc1 | 6.7 µM | 1 | 7.1 µM | 5.3 µM | 5.2 µM
C=C1[C@H]2C[C@@]3([C@@H]1OC(C)=O)[C@@H](C[C@@H]2O)[C@@]12C4[C@@H]3C[C@@H]1[C@@](C)(CC[C@@H]2O)C[N+]4([O-])CC (stereo not given in full) | > 20 µM | >20 | > 20 µM | > 20 µM | > 20 µM
CCN1C[C@]2(COC)CC[C@H](OC(=O)c3ccc([N+](=O)[O-])cc3)[C@]34C1[C@@](O)([C@@H](OC)[C@H]23)[C@@]1(O)C[C@H](OC)[C@H]2C[C@@H]4[C@@H]1[C@H]2O | > 20 µM | >20 | > 20 µM | > 20 µM | > 20 µM
C=C1[C@H]2C[C@@H]3C4N5C[C@]6(C)CCC[C@@]47[C@@H]6[C@@]5(O)C[C@]3([C@@H]1O)[C@H]7[C@H]2OC(=O)c1cccc(C(F)(F)F)c1 | 6.8 µM | 1.5 | 7.7 µM | 8.9 µM | 6.2 µM
CCN1C[C@]2(COC)CC[C@H](O)[C@]34C1[C@@](O)([C@@H](OC)[C@H]23)[C@@]1(O)C[C@H](OC)[C@H]2C[C@@H]4[C@@H]1[C@H]2OC [DELSOLINE] | > 20 µM | >20 | > 20 µM | > 20 µM | > 20 µM
C=C1[C@@H](OC(C)=O)[C@]23C[C@@H]1[C@@H](OC(C)=O)C[C@H]2[C@@]12C4C3C[C@@H]1[C@@](C)(CC[C@H]2OC(C)=O)CN4CC | > 20 µM | >20 | > 20 µM | > 20 µM | > 20 µM
C=C1[C@H]2C[C@@H]3C4N5C[C@]6(C)CCC[C@@]47[C@@H]6[C@@]5(OC(=O)c4cccc(C(F)(F)F)c4)C[C@]3([C@@H]1O)[C@H]7[C@H]2OC(=O)c1cccc(C(F)(F)F)c1 | > 20 µM | >20 | > 20 µM | > 20 µM | > 20 µM
C=C1[C@H]2C[C@@H]3C4N5C[C@]6(C)CCC[C@@]47[C@@H]6[C@@]5(OC(=O)c4ccc(OC)cc4)C[C@]3([C@@H]1OC(=O)c1ccc(OC)cc1)[C@H]7[C@H]2O | > 20 µM | >20 | > 20 µM | > 20 µM | > 20 µM
C=C1[C@H]2C[C@H]3C4N5C[C@]6(C)CCC[C@]47[C@H]([C@H]2OC(=O)/C=C/c2ccccc2)C3(C[C@]5(O)[C@H]67)[C@@H]1O | 8.4 µM | 1.1 | 6.5 µM | 7 µM | 6.4 µM
